Source: ChEMBL document CHEMBL3352644, “Selenadiazole derivatives as potent thioredoxin reductase inhibitors that enhance the radiosensitivity of cancer cells” (Eur J Med Chem, 2014)
≈ marks a conversion by molar mass, not a printed value. Calls of active or inactive are those of the source. No cut-off for these calls is given here.

Tests used:
A-375 [1] = test: Induction of cell cycle arrest in human A375 cells assessed as accumulation at G2/M phase at 4 ug/mL incubated for 18 hrs by propidium iodide staining based flow cytometry (reference value: 13.9%); format: functional
Method in brief: (§1)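 A375 cells treated at 10 or 4 µg/ml for 6 h, given 0 or 8 Gy X-ray, then 12 h more. Trypsinized, washed in PBS, fixed overnight in ice-cold 75% ethanol at −20 °C. Stained with propidium iodide, 30 min at 37 °C in the dark; DNA content and sub-G1 population read by flow cytometry.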

A-375 [2] = test: Induction of ROS generation in human A375 cells at 2 ug/mL incubated for 6 hrs followed by irradiation with 8 Gy X-ray at 37 degC for 12 hrs by DCF and DHE dye based fluorescence assay; format: functional, cell-based
Method in brief: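 A375 cells (4 × 10⁴/well) cultured 24 h, then treated 6 h at 8 or 16 µg/ml or at 2 or 4 µg/ml, and given 0 or 8 Gy X-ray. Loaded with H₂DCF or DHE for 30 min at 37 °C in the dark. Fluorescence read at 485/535 nm (DCF) or 480/610 nm (DHE); % of control.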

A-375 [3] = test: Increase in Bax expression in human A375 cells at 4 ug/mL incubated for 6 hrs followed by irradiation with 8 Gy X-ray at 37 degC for 12 hrs by Western blotting method; format: functional, cell-based
Method in brief: (§2)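 A375 cells pretreated 6 h with compound at 4 µg/ml, given 0 or 8 Gy X-ray, then incubated 12 h more. Lysed in RIPA buffer, pH 7.4, with protease and phosphatase inhibitors; 50 µg protein run on SDS-PAGE and blotted to nitrocellulose. Blocked in 5% milk; primary antibodies 1:1000, 10 h at 4 °C; HRP secondary 1:2000.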

A-375 [4] = test: Cytotoxicity against human A375 cells incubated for 6 hrs followed by irradiation with 8 Gy X-ray at 37 degC for 12 hrs by MTT assay; format: functional, cell-based; details: A-375, light or radiation study
Method in brief: (§3)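 A375 cells (DMEM, 10% FBS, 37 °C, 5% CO2) seeded at 4 × 10⁴ cells/well and grown to 70–80% confluence. Treated with 0, 1, 2, 4, 8, 16 or 32 µg/ml for 6 h, then given 0 or 8 Gy X-ray (linear accelerator, 1.5 Gy/min), then 12 h more at 37 °C. MTT 4 h, formazan dissolved in DMSO, read at 570 nm; % of control; three repeats.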

A-375 [5] = test: Induction of apoptosis in human A375 cells assessed as accumulation at subG1 phase at 4 ug/mL incubated for 18 hrs by propidium iodide staining based flow cytometry (reference value: 1.8%); format: functional; method in brief: as §1
A-375 [6] = test: Induction of apoptosis in human A375 cells assessed as caspase 9 activation at 2 ug/mL incubated for 18 hrs by fluorometric assay; format: functional, cell-based
Method in brief: (§4)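 Cells seeded at 1 × 10⁶ per 10 cm dish and treated with 2 µg/ml alone or with 8 Gy X-ray for 18 h total. RIPA lysates clarified by spinning at 12,000 rpm for 5 min; 80 µg protein given Ac-DEVD-AMC (caspase-3), Ac-IETD-AMC (caspase-8) or Ac-LEHD-AMC (caspase-9). Incubated 2 h at 37 °C in the dark; fluorescence at 380/440 nm.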

A-375 [7] = test: Induction of apoptosis in human A375 cells assessed as caspase 8 activation at 2 ug/mL incubated for 18 hrs by Western blotting method; format: functional, cell-based
Method in brief: (§5)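 A375 cells treated with 2 µg/ml alone or with 8 Gy X-ray (6 h pretreatment, then 12 h; 18 h total). RIPA lysates (50 µg protein) run on SDS-PAGE and immunoblotted for caspases and PARP cleavage. Reprobed for β-actin as loading control.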

A-375 [8] = test: Increase in Bid cleavage in human A375 cells at 4 ug/mL incubated for 18 hrs by Western blotting method; format: functional, cell-based; method in brief: as §2
A-375 [9] = test: Induction of apoptosis in human A375 cells assessed as caspase 3 activation at 2 ug/mL incubated for 18 hrs by fluorometric assay; format: functional, cell-based; method in brief: as §4
A-375 [10] = test: Induction of cell cycle arrest in human A375 cells assessed as accumulation at G1/G0 phase at 4 ug/mL incubated for 6 hrs followed by irradiation with 8 Gy X-ray at 37 degC for 12 hrs by propidium iodide staining based flow cytometry (reference value: 44.9%); format: functional; method in brief: as §1
A-375 [11] = test: Induction of apoptosis in human A375 cells assessed as caspase 9 activation at 2 ug/mL incubated for 6 hrs followed by irradiation with 8 Gy X-ray at 37 degC for 12 hrs by Western blotting method; format: functional, cell-based; method in brief: as §5
A-375 [12] = test: Cytotoxicity against human A375 cells after 18 hrs by MTT assay; format: functional, cell-based; details: A-375, 18 h; method in brief: as §3
A-375 [13] = test: Induction of cell cycle arrest in human A375 cells assessed as accumulation at G2/M phase at 4 ug/mL incubated for 6 hrs followed by irradiation with 8 Gy X-ray at 37 degC for 12 hrs by propidium iodide staining based flow cytometry (reference value: 47.2%); format: functional; method in brief: as §1
A-375 [14] = test: Induction of apoptosis in human A375 cells assessed as PARP cleavage at 2 ug/mL incubated for 6 hrs followed by irradiation with 8 Gy X-ray at 37 degC for 12 hrs by Western blotting method; format: functional, cell-based; method in brief: as §5
A-375 [15] = test: Cytotoxicity against human A375 cells pre-treated with 20 uM JNK inhibitor SP600125 for 1 hr followed by 8 ug/mL compound exposure for 18 hrs by MTT assay; format: functional, cell-based
Method in brief: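 A375 cells pretreated 1 h with 20 µM SP600125 (JNK) or SB203580 (p38), then exposed to compound at 8 µg/ml for 18 h. Viability by MTT (formazan in DMSO, 570 nm), expressed as % of control.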

Homo sapiens = organism: Homo sapiens; test: Binding affinity to PMB-AGUVGAGLIK TrxR model peptide (unknown origin) at peptide to compound molar ratio of 1:1 at 37 degC for 18 hrs by MALDI-TOF-MS/MS assay
Method in brief: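 Pre-reduced TrxR model peptide PMB-Ala-Gly-Sec-Val-Gly-Ala-Gly-Leu-Ile-Lys incubated with compound at 1:1 molar ratio, 37 °C, 18 h; adducts examined by MALDI-TOF MS, looking for compound-derived mass shifts and fragment peaks.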

A-375 [16] = test: Induction of apoptosis in human A375 cells assessed as caspase 3 activation at 2 ug/mL incubated for 6 hrs followed by irradiation with 8 Gy X-ray at 37 degC for 12 hrs by fluorometric assay; format: functional, cell-based; method in brief: as §4
A-375 [17] = test: Reduction in Bid expression in human A375 cells at 4 ug/mL incubated for 6 hrs followed by irradiation with 8 Gy X-ray at 37 degC for 12 hrs by Western blotting method; format: functional, cell-based
Method in brief: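 A375 cells given […] for 6 h, then 0 or 8 Gy X-ray at 1.5 Gy/min and 12 h further culture. Lysis in ice-cold RIPA, pH 7.4, with protease and phosphatase inhibitors; protein by BCA. […] protein per lane on SDS-PAGE, transferred to nitrocellulose. Blocked in 5% milk/TBST. Primary 1:1000, 10 h, 4 °C; HRP secondary 1:2000, 1.5 h.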

A-375 [18] = test: Induction of cell shrinkage in human A375 cells pre-treated with 20 uM p38 inhibitor […] for 1 hr followed by 8 ug/mL compound exposure for 18 hrs by microscopy; format: functional, cell-based
Method in brief: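 A375 cells pretreated 1 h with […] JNK inhibitor SP600125 or p38 inhibitor SB203580, then given […] compound for 18 h. Morphology imaged.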

Activity (Homo sapiens): Active
Structure (SMILES): COc1cc(-c2nc3cc(-c4ccc5n[se]nc5c4)ccc3[nH]2)cc(OC)c1OC
Activity (A-375 [1]): 44.4%
Activity (A-375 [2]): Active
Activity (A-375 [3]): Active
IC50 (A-375 [4]): 2.2 µg/mL (≈ 4.73 µM)
Activity (A-375 [5]): 36.2%
Activity (A-375 [6]): Active
Activity (A-375 [7]): Active
Activity (A-375 [8]): Active
Activity (A-375 [9]): Active
Activity (A-375 [10]): 47.3%
Activity (A-375 [11]): Active
IC50 (A-375 [12]): 12.4 µg/mL (≈ 26.6 µM)
Activity (A-375 [13]): 22.1%
Activity (A-375 [14]): Active
Activity (A-375 [15]): Active
Activity (A-375 [16]): Active
Activity (A-375 [17]): Active
Activity (A-375 [18]): inactive
